Key:
[1] = target: T1, Type-1 angiotensin II receptor (Bos taurus, UniProt P25104); experiment: In vitro for inhibition of [125I]-angiotensin II (0.1 nM) binding to angiotensin II receptor type 1 in membrane fractions of bovine adrenal cortex; type: tissue-based
T1 sequence (P25104 whole entry): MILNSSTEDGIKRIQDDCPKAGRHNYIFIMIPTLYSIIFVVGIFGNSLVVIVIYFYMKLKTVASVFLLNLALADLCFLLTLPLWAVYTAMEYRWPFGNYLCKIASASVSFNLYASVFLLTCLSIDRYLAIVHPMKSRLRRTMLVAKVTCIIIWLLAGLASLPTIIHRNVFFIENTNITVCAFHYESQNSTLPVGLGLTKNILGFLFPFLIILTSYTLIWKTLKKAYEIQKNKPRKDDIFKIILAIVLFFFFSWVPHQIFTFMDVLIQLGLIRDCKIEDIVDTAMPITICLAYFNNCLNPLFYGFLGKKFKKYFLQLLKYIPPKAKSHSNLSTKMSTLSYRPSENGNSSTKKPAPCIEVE

[2] = target: Angiotensin II receptor (Rattus norvegicus) (UniProt P29089+P25095+P35351); experiment: In vivo inhibitory activity against angiotensin II induced pressor response in anesthetized normotensive rats; type: functional, organism-based
Procedure, shortened: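 Male Wistar-Imamichi rats (300–400 g) under inactin (100 mg/kg ip), with femoral arterial and venous cannulae. AII 50 ng/kg iv every 10 min until responses were constant. Compound in DMSO was then given iv and AII re-injected 2 min later.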

Rattus norvegicus [3] = experiment: Inhibitory activity against AII-Induced Pressor response at 0.3 mg/Kg at 1 hr; type: functional
Procedure, shortened: (§1)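 Male Wistar-Imamichi rats (300–400 g) cannulated under pentobarbital (50 mg/kg ip), fasted 24 h, tested conscious the next day. AII 50 ng/kg iv was repeated until constant, then compound in 50% aqueous DMF given orally. AII was repeated over 8 h, and mean blood pressure response inhibition (%) was recorded at 1, 3, 6 h. n = 3–5.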

Rattus norvegicus [4] = experiment: Inhibitory activity against AII-Induced Pressor response at 0.3 mg/Kg at 3 hour; type: functional; procedure, shortened: as §1
Rattus norvegicus [5] = experiment: Inhibitory activity against AII-Induced Pressor response at 0.3 mg/Kg at 6 hour; type: functional; procedure, shortened: as §1
Rattus norvegicus [6] = experiment: Inhibitory activity against AII-Induced Pressor response at 1 mg/kg at 1 hr; type: functional; procedure, shortened: as §1
Rattus norvegicus [7] = experiment: Inhibitory activity against AII-Induced Pressor response at 1 mg/kg at 3 hour; type: functional; conditions: Rattus norvegicus, 3 h; procedure, shortened: as §1
Rattus norvegicus [8] = experiment: Inhibitory activity against AII-Induced Pressor response at 1 mg/kg at 6 hour; type: functional; conditions: Rattus norvegicus, 6 h, dose 1 mg/kg; procedure, shortened: as §1

CCCc1nc(C)c(C(=O)O)n1Cc1ccc(-c2ccccc2C(=O)O)cc1
IC50 [1]: 110 nM
ID50 [2]: 0.096 mg/kg

CCc1nc(C(C)(C)O)c(C(=O)O)n1Cc1ccc(-c2ccccc2-c2nn[nH]n2)cc1
ID50 [2]: 0.019 mg/kg

CCCc1nc(C(C)(O)CC)c(C(=O)O)n1Cc1ccc(-c2ccccc2C(=O)O)cc1 (stereo not given)
IC50 [1]: 51 nM
ID50 [2]: 0.074 mg/kg

CCCc1nc(C(C)O)c(C(=O)O)n1Cc1ccc(-c2ccccc2C(=O)O)cc1 (stereo not given)
IC50 [1]: 28 nM
ID50 [2]: 0.062 mg/kg

CCCc1nc(C(=O)O)c(CO)n1Cc1ccc(-c2ccccc2C(=O)O)cc1
ID50 [2]: 8.8 mg/kg

CCCc1nc(CO)c(C(=O)OCC)n1Cc1ccc(-c2ccccc2C(=O)O)cc1
ID50 [2]: 1.5 mg/kg

C=C(C)c1nc(CCC)n(Cc2ccc(-c3ccccc3-c3nnn[nH]3)cc2)c1C(=O)O
IC50 [1]: 50 nM

CCCc1nc(C(C)O)c(C(=O)O)n1Cc1ccc(-c2ccccc2-c2nnn[nH]2)cc1 (stereo not given)
IC50 [1]: 4.9 nM

CCCc1nc(C(C)C)c(C(=O)O)n1Cc1ccc(-c2ccccc2C(=O)O)cc1
ID50 [2]: 0.14 mg/kg

CCCc1nc(C(=O)O)cn1Cc1ccc(-c2ccccc2-c2nn[nH]n2)cc1
ID50 [2]: 2.4 mg/kg

CCCc1nc(CC)c(C(=O)O)n1Cc1ccc(-c2ccccc2C(=O)O)cc1
IC50 [1]: 100 nM
ID50 [2]: 0.27 mg/kg

CCCCc1nc(Cl)c(C(=O)O)n1Cc1ccc(-c2ccccc2C(=O)O)cc1
ID50 [2]: 0.21 mg/kg

CCCc1ncc(C(=O)O)n1Cc1ccc(-c2ccccc2C(=O)O)cc1
IC50 [1]: 60 nM
ID50 [2]: 0.22 mg/kg

CCCc1nc(CO)c(C(=O)O)n1Cc1ccc(-c2ccccc2C(=O)O)cc1
ID50 [2]: 0.069 mg/kg

CCCc1nc(C(C)O)c(C(=O)O)n1Cc1ccc(-c2ccccc2-c2nn[nH]n2)cc1 (stereo not given)
ID50 [2]: 0.0063 mg/kg
inhibition in vivo at 0.3 mg/kg (Rattus norvegicus [3]): 80%
inhibition in vivo at 0.3 mg/kg (Rattus norvegicus [4]): 78%
inhibition in vivo at 0.3 mg/kg (Rattus norvegicus [5]): 69%

CCCc1nc(CO)c(C(=O)O)n1Cc1ccc(-c2ccccc2-c2nnn[nH]2)cc1
IC50 [1]: 6.9 nM

CCCc1nc(C(C)(C)O)c(C(=O)OCc2oc(=O)oc2C)n1Cc1ccc(-c2ccccc2C(=O)O)cc1
inhibition in vivo at 1 mg/kg (Rattus norvegicus [6]): 72%
inhibition in vivo at 1 mg/kg (Rattus norvegicus [7]): 70%
inhibition in vivo at 1 mg/kg (Rattus norvegicus [8]): 70%

CCc1nc(C(C)(C)O)c(C(=O)O)n1Cc1ccc(-c2ccccc2C(=O)O)cc1
IC50 [1]: 37 nM
ID50 [2]: 0.3 mg/kg

CCCCc1nc(C(C)(C)O)c(C(=O)O)n1Cc1ccc(-c2ccccc2C(=O)O)cc1
IC50 [1]: 30 nM
ID50 [2]: 0.066 mg/kg

CCCc1nc(C(=O)O)c(C(=O)O)n1Cc1ccc(-c2ccccc2C(=O)O)cc1
ID50 [2]: 0.67 mg/kg

C=C(C)c1nc(CCC)n(Cc2ccc(-c3ccccc3-c3nn[nH]n3)cc2)c1C(=O)O
ID50 [2]: 0.012 mg/kg

CCCCc1nc(Cl)c(CO)n1Cc1ccc(-c2ccccc2C(=O)O)cc1
ID50 [2]: 2.3 mg/kg

CCCCc1nc(C(C)(C)O)c(C(=O)O)n1Cc1ccc(-c2ccccc2-c2nnn[nH]2)cc1
IC50 [1]: 9.5 nM

Reference: ChEMBL document CHEMBL1129298, “Nonpeptide angiotensin II receptor antagonists: synthesis, biological activities, and structure-activity relationships of imidazole-5-carboxylic acids bearing alkyl, alkenyl, and hydroxyalkyl substituents at the 4-position and their related compounds” (J Med Chem, 1996)
